Experimental data reported in article PMC4184705 (Pharmacology Research & Perspectives, 2014).

Legend:
[1] = Safety: adverse event reports and clinical laboratory assessments; type: in vivo, human
Summary of the method: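 Open-label parallel-group study in postmenopausal women with osteoporosis, randomised 2:1. […] Group B received midazolam only. Adverse events recorded at any time through day 47 follow-up. Clinical laboratory tests at screening (21 days pre-treatment) and day 17. All treated subjects analysed.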

[2] = 2 mg oral midazolam dose; sample collection at 0.25 h; ref Winter et al. [2013]; cited from earlier work
[3] = Plasma midazolam pharmacokinetics after 2 mg oral doses on day 1 and day 16; details: for AUC(0-t) / AUC(0-inf) / Cmax / half-life: human, plasma; for AUC(0-inf): AUCinf; for half-life: t1/2, Group B (midazolam alone)
CYP3A4 [4] = details: healthy volunteers; ref Gupta et al. [2012]; cited from earlier work
CYP3A4 [5] = type: in vivo, human; details: single 60 mg SC dose of denosumab; postmenopausal women with osteoporosis
[6] = Serum denosumab concentration by validated ELISA; type: in vivo, human; details: day 16 (14 days after a 60 mg SC dose); Group A
RANKL = experiment: Serum C-telopeptide; type: in vivo, human; details: Group A; denosumab 60 mg SC on day 2
[7] = 60 mg SC dose; ref Bekker et al. [2004]; cited from earlier work
[8] = Group A (midazolam + denosumab), N = 17
[9] = Group B (midazolam alone), period effect, n = 8
[10] = po, 2 mg, Group B (midazolam alone), day 1, 2 mg oral, mean (SD), N = 8
[11] = po, 2 mg, Group B (midazolam alone), day 16, 2 mg oral, mean (SD), N = 8

Cc1ncc2n1-c1ccc(Cl)cc1C(c1ccccc1F)=NC2 [midazolam]
somnolence incidence ([1]; Group A, day 1 (prior to administration of denosumab), 7 of 19 subjects): 37% | somnolence incidence ([1]; Group B, day 1, 2 of 8 subjects): 25% | somnolence incidence ([1]; day 16 (after the second midazolam dose)): no subjects | somnolence incidence ([1]; days 2 to 15): no subjects | changes in clinical laboratory values from baseline ([1]; screening to day 17): unremarkable | deaths, withdrawal due to adverse events, serious adverse events ([1]; whole study): No deaths, withdrawal due to adverse events, or serious adverse events | mean Cmax [2]: 11.9 ng/mL | AUC0–inf, ratio of day 16/day 1, LS mean [3, 8]: 1.02 | AUC0–t, ratio of day 16/day 1, LS mean [3, 8]: 1.02 | Cmax, ratio of day 16/day 1, LS mean [3, 8]: 1.04 | AUCinf ([3]; Group A, day 1, midazolam 2 mg oral, mean (SD), N = 17): 35.6 (16.4) ng·h/mL | Tmax ([3]; Group B (midazolam alone), day 16, 2 mg oral, median (range), N = 8): 0.5 (0.5–1.0) hr | AUC0–inf, point estimate for the ratio of the least square means (day 16/day 1) [3, 9]: 0.98 | AUC0–t, point estimate for the ratio of the least square means (day 16/day 1) [3, 9]: 0.98 | Cmax, point estimate for the ratio of the least square means (day 16/day 1) ([3]; Group B (midazolam alone), period effect, n = 8, 90% CI 0.82 to 1.33): 1.05 | AUC(0-t) ([3]; oral): 31 ng·h/mL | AUC(0-t) ([3]; po, 2 mg): 30.4 ng·h/mL | AUC(0-inf) [3, 10]: 31 ng·h/mL | AUC(0-inf) [3, 11]: 29.3 ng·h/mL | Cmax [3, 10]: 11.3 ng/mL | Cmax [3, 11]: 10.9 ng/mL | half-life ([3]; po, 2 mg, day 1, 2 mg oral, mean (SD), N = 8): 6.2 h | half-life ([3]; po, 2 mg, day 16, 2 mg oral, mean (SD), N = 8): 6.22 h

C[C@@H]1CCN(C(=O)CC#N)C[C@@H]1N(C)c1ncnc2[nH]ccc12 [tofacitinib]
effects on CYP3A4 activity (midazolam pharmacokinetics) (CYP3A4 [4]): lack of effects

denosumab: fully human monoclonal immunoglobulin G2 (IgG2) that binds to and neutralizes RANKL activity
effect on CYP3A4 activity (based on midazolam pharmacokinetics) (CYP3A4 [5]): no effect | serum denosumab concentration, mean (SD) [6]: 5790 (1800) ng/mL | sCTX concentrations on day 16 lower than those on day 2, on average (RANKL): ~81% | time by which maximal pharmacodynamic effects are observed [7]: ≤ 1 week
